{"source": "ChEMBL document CHEMBL1255444", "about": "“In vitro antibacterial activities of JNJ-Q2, a new broad-spectrum fluoroquinolone” (Antimicrob Agents Chemother, 2010)", "key": {"[1]": {"test_system": "Streptococcus pneumoniae", "test": "Antibacterial activity against Streptococcus pneumoniae isolate OC6608 assessed as log reduction in bacterial growth at 2 times MIC measured at 24 hrs by time-kill assay", "format": "functional", "in_short": "(§1)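 Drug was diluted from 50× stocks made in water or acidified water. Samples were taken at 6 and 24 h and serially diluted onto TSA-5% sheep blood plates. Plates were incubated 20–24 h at 37°C in 5% CO2 before counting CFU. Log10 titer change is given relative to the starting inoculum.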"}, "[2]": {"test": "Dissociation constant, pKa of the compound", "format": "physicochemical"}, "[3]": {"test": "Plasma protein binding in rat infected with gram-positive bacteria", "format": "ADME, cell-free", "conditions": "read-out: PPB (converted)"}, "[4]": {"test_system": "Staphylococcus epidermidis", "test": "Antibacterial activity against methicillin-resistant Staphylococcus epidermidis by broth microdilution method", "format": "functional"}, "[5]": {"test_system": "Staphylococcus epidermidis", "test": "Antibacterial activity against methicillin-, ciprofloxacin-resistant Staphylococcus epidermidis by broth microdilution method", "format": "functional"}, "[6]": {"test": "Antibacterial activity against Streptococcus sp. group C by broth microdilution method", "format": "functional", "in_short": "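MICs by broth microdilution following CLSI M07-A7 in cation-adjusted Mueller-Hinton medium, using isolates from the J&JPRD culture collection. CLSI quality control strains were included as appropriate.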"}, "[7]": {"test_system": "Escherichia coli", "test": "Antibacterial activity against ciprofloxacin-resistant Escherichia coli by broth microdilution method", "format": "functional", "in_short": "(§2)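 CLSI M07-A7 broth microdilution MIC. Medium was cation-adjusted Mueller-Hinton broth. For S. pneumoniae it was Mueller-Hinton supplemented with 5% lysed horse blood. CLSI quality-control strains were included as appropriate.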"}, "[8]": {"test_system": "Enterobacter cloacae", "test": "Antibacterial activity against Enterobacter cloacae by broth microdilution method", "format": "functional"}, "[9]": {"test_system": "Klebsiella pneumoniae", "test": "Antibacterial activity against Klebsiella pneumoniae by broth microdilution method", "format": "functional", "in_short": "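MICs by CLSI M07-A7 broth microdilution in cation-adjusted Mueller-Hinton medium. For S. pneumoniae the medium was supplemented with 5% lysed horse blood. CLSI quality control strains were run alongside as appropriate.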"}, "[10]": {"test_system": "Providencia stuartii", "test": "Ratio of Ciprofloxacin MIC90 to compound MIC90 for Providencia stuartii", "format": "functional"}, "[11]": {"test_system": "Streptococcus pneumoniae", "test": "Ratio of Levofloxacin MIC90 to compound MIC90 for ciprofloxacin-resistant Streptococcus pneumoniae", "format": "functional"}, "[12]": {"test_system": "Streptococcus pneumoniae", "test": "Antibacterial activity against Streptococcus pneumoniae isolate OC7189 assessed as log reduction in bacterial growth at 2 times MIC measured at 6 hrs by time-kill assay", "format": "functional", "in_short": "as §1"}, "[13]": {"test_system": "Streptococcus pneumoniae", "test": "Antibacterial activity against Streptococcus pneumoniae isolate OC7189 assessed as log reduction in bacterial growth at 4 times MIC measured at 6 hrs by time-kill assay", "format": "functional", "in_short": "as §1"}, "[14]": {"test_system": "Streptococcus pneumoniae", "test": "Antibacterial activity against Streptococcus pneumoniae isolate OC7189 assessed as log reduction in bacterial growth at 2 times MIC measured at 24 hrs by time-kill assay", "format": "functional", "in_short": "as §1"}, "[15]": {"test_system": "Streptococcus pneumoniae", "test": "Antibacterial activity against Streptococcus pneumoniae isolate OC7189 assessed as log reduction in bacterial growth at 4 times MIC measured at 24 hrs by time-kill assay", "format": "functional", "in_short": "as §1"}, "[16]": {"test_system": "Streptococcus pneumoniae", "test": "Antibacterial activity against Streptococcus pneumoniae isolate OC7376 assessed as log reduction in bacterial growth at 2 times MIC measured at 6 hrs by time-kill assay", "format": "functional", "in_short": "as §1"}, "[17]": {"test_system": "Streptococcus pneumoniae", "test": "Antibacterial activity against Streptococcus pneumoniae isolate OC7376 assessed as log reduction in bacterial growth at 4 times MIC measured at 24 hrs by time-kill assay", "format": "functional", "in_short": "as §1"}, "[18]": {"test_system": "Streptococcus pneumoniae", "test": "Antibacterial activity against Streptococcus pneumoniae isolate OC6790 by broth microdilution method", "format": "functional", "in_short": "as §2"}, "[19]": {"test_system": "Streptococcus pneumoniae", "test": "Antibacterial activity against Streptococcus pneumoniae isolate OC6790 assessed as log reduction in bacterial growth at 4 times MIC measured at 6 hrs by time-kill assay", "format": "functional", "in_short": "as §1"}, "[20]": {"test_system": "Streptococcus pneumoniae", "test": "Antibacterial activity against Streptococcus pneumoniae isolate OC7368 by broth microdilution method", "format": "functional", "in_short": "as §2"}, "[21]": {"test_system": "Streptococcus pneumoniae", "test": "Antibacterial activity against Streptococcus pneumoniae isolate OC7368 assessed as log reduction in bacterial growth at 2 times MIC measured at 6 hrs by time-kill assay", "format": "functional", "in_short": "as §1"}, "[22]": {"test_system": "Streptococcus pneumoniae", "test": "Antibacterial activity against Streptococcus pneumoniae isolate OC7368 assessed as log reduction in bacterial growth at 2 times MIC measured at 24 hrs by time-kill assay", "format": "functional", "in_short": "as §1"}, "[23]": {"test_system": "Streptococcus pneumoniae", "test": "Antibacterial activity against Streptococcus pneumoniae isolate OC7368 assessed as log reduction in bacterial growth at 4 times MIC measured at 24 hrs by time-kill assay", "format": "functional", "in_short": "as §1"}, "[24]": {"test_system": "Streptococcus pneumoniae", "test": "Antibacterial activity against Streptococcus pneumoniae isolate OC7348 assessed as log reduction in bacterial growth at 2 times MIC measured at 6 hrs by time-kill assay", "format": "functional", "in_short": "as §1"}, "[25]": {"test_system": "Streptococcus pneumoniae", "test": "Antibacterial activity against Streptococcus pneumoniae isolate OC6610 assessed as log reduction in bacterial growth at 2 times MIC measured at 6 hrs by time-kill assay", "format": "functional", "in_short": "as §1"}, "[26]": {"test_system": "Staphylococcus aureus", "test": "Antibacterial activity against methicillin-resistant Staphylococcus aureus isolate OC8525 harboring wild type quinolone resistance-determining region by broth microdilution method", "format": "functional"}, "[27]": {"test_system": "Staphylococcus aureus", "test": "Antibacterial activity against methicillin-resistant Staphylococcus aureus isolate OC2838 by broth microdilution method", "format": "functional", "in_short": "as §2"}, "[28]": {"test_system": "Staphylococcus aureus", "test": "Antibacterial activity against methicillin-resistant Staphylococcus aureus isolate OC17042 harboring gyrA S84L/G106D, parC S80F and parE D732N mutant gene by broth microdilution method", "format": "functional", "in_short": "as §2"}, "[29]": {"test_system": "Staphylococcus aureus", "test": "Antibacterial activity against methicillin-resistant Staphylococcus aureus isolate OC11223 assessed as log reduction in bacterial growth at 2 times MIC measured at 24 hrs by time-kill assay", "format": "functional", "in_short": "(§3)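 Overnight MRSA cultures were diluted into fresh cation-adjusted Mueller-Hinton broth to about 5 × 10^6 CFU/ml. […] Samples were plated serially diluted on trypticase soy agar, and CFU were counted after 20-24 h at 37°C. Value is the log10 decrease at 24 h from the starting inoculum; detection limit 100 CFU.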"}, "[30]": {"test_system": "Staphylococcus aureus", "test": "Antibacterial activity against methicillin-resistant Staphylococcus aureus isolate OC11223 assessed as log reduction in bacterial growth at 4 times MIC measured at 24 hrs by time-kill assay", "format": "functional", "in_short": "as §3"}, "[31]": {"test_system": "Staphylococcus aureus", "test": "Antibacterial activity against methicillin-resistant Staphylococcus aureus isolate OC8525 harboring wild type quinolone resistance-determining region assessed as log reduction in bacterial growth at 2 times MIC measured at 24 hrs by time-kill assay", "format": "functional", "in_short": "as §3"}, "[32]": {"test_system": "Staphylococcus aureus", "test": "Antibacterial activity against methicillin-resistant Staphylococcus aureus isolate OC4222 harboring gyrA S84L and parC S80F mutant gene assessed as log reduction in bacterial growth at 2 times MIC measured at 24 hrs by time-kill assay", "format": "functional", "in_short": "as §3"}, "[33]": {"test_system": "Staphylococcus aureus", "test": "Antibacterial activity against methicillin-resistant Staphylococcus aureus isolate OC2838 assessed as log reduction in bacterial growth at 2 times MIC measured at 24 hrs by time-kill assay", "format": "functional", "in_short": "as §3"}, "[34]": {"test_system": "Streptococcus pneumoniae", "test": "Antibacterial activity against Streptococcus pneumoniae OC7453 harboring gyrA S81F mutant gene by agar dilution method", "format": "functional", "in_short": "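MICs for the resistance-selection studies were determined by CLSI agar dilution on Mueller-Hinton medium. For S. pneumoniae the medium was supplemented with 5% lysed horse blood. For MRSA fluctuation-assay strains an arithmetic agar dilution scheme was used for a more precise MIC.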"}, "[35]": {"test_system": "Staphylococcus aureus", "test": "Antibacterial activity against methicillin-resistant Staphylococcus aureus isolate OC8525 harboring wild type quinolone resistance-determining region by agar dilution method", "format": "functional", "in_short": "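CLSI agar dilution MIC on cation-adjusted Mueller-Hinton medium. These were the MIC values used for the resistance studies, and CLSI quality-control strains were included as appropriate.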"}}, "data": [{"smiles": "COc1c(N2CCC/C(=C(\\F)CN)C2)c(F)cc2c(=O)c(C(=O)O)cn(C3CC3)c12", "note": "[ACORAFLOXACIN]", "values": [{"measurement": "deltalog10CFU/ml", "setting": "[1]", "result": 5.8}, {"measurement": "pKa", "setting": "[2]", "result": 6.13}, {"measurement": "fraction unbound", "setting": "[3]", "result": 0.44}, {"measurement": "MIC50", "setting": "[4]", "result": 0.12, "unit": "µg/mL"}, {"measurement": "MIC90", "setting": "[4]", "result": 0.25, "unit": "µg/mL"}, {"measurement": "MIC50", "setting": "[5]", "result": 0.12, "unit": "µg/mL"}, {"measurement": "MIC90", "setting": "[5]", "result": 0.25, "unit": "µg/mL"}, {"measurement": "MIC50", "setting": "[6]", "result": 8, "unit": "ng/mL"}, {"measurement": "MIC90", "setting": "[6]", "result": 0.015, "unit": "µg/mL"}, {"measurement": "MIC50", "setting": "[7]", "result": 4, "unit": "µg/mL"}, {"measurement": "MIC90", "setting": "[7]", "result": 16, "unit": "µg/mL"}, {"measurement": "MIC50", "setting": "[8]", "result": 0.12, "unit": "µg/mL"}, {"measurement": "MIC90", "setting": "[8]", "result": 0.12, "unit": "µg/mL"}, {"measurement": "MIC50", "setting": "[9]", "result": 0.12, "unit": "µg/mL"}, {"measurement": "MIC90", "setting": "[9]", "result": 0.25, "unit": "µg/mL"}, {"measurement": "Ratio", "setting": "[10]", "result": 16}, {"measurement": "Ratio", "setting": "[11]", "result": 9}, {"measurement": "deltalog10CFU/ml", "setting": "[12]", "result": 4}, {"measurement": "deltalog10CFU/ml", "setting": "[13]", "result": 4.2}, {"measurement": "deltalog10CFU/ml", "setting": "[14]", "result": 7.5}, {"measurement": "deltalog10CFU/ml", "setting": "[15]", "result": 7.2}, {"measurement": "deltalog10CFU/ml", "setting": "[16]", "result": 4.4}, {"measurement": "deltalog10CFU/ml", "setting": "[17]", "result": 6.3}, {"measurement": "MIC", "setting": "[18]", "result": 0.12, "unit": "µg/mL"}, {"measurement": "deltalog10CFU/ml", "setting": "[19]", "result": 3.6}, {"measurement": "MIC", "setting": "[20]", "result": 0.12, "unit": "µg/mL"}, {"measurement": "deltalog10CFU/ml", "setting": "[21]", "result": 4}, {"measurement": "deltalog10CFU/ml", "setting": "[22]", "result": 7.2}, {"measurement": "deltalog10CFU/ml", "setting": "[23]", "result": 6.9}, {"measurement": "deltalog10CFU/ml", "setting": "[24]", "result": 3.8}, {"measurement": "deltalog10CFU/ml", "setting": "[25]", "result": 3.4}, {"measurement": "MIC", "setting": "[26]", "result": 8, "unit": "ng/mL"}, {"measurement": "MIC", "setting": "[27]", "result": 0.25, "unit": "µg/mL"}, {"measurement": "MIC", "setting": "[28]", "result": 0.5, "unit": "µg/mL"}, {"measurement": "deltalog10CFU/ml", "setting": "[29]", "result": 2.5}, {"measurement": "deltalog10CFU/ml", "setting": "[30]", "result": 3.9}, {"measurement": "deltalog10CFU/ml", "setting": "[31]", "result": 5.1}, {"measurement": "deltalog10CFU/ml", "setting": "[32]", "result": 5.9}, {"measurement": "deltalog10CFU/ml", "setting": "[33]", "result": 4.1}, {"measurement": "MIC", "setting": "[34]", "result": 0.03, "unit": "µg/mL"}, {"measurement": "MIC", "setting": "[35]", "result": 0.012, "unit": "µg/mL"}]}]}
